Data from ChEMBL document CHEMBL3792368, “Design, synthesis, and in vitro and biological evaluation of potent amino acid-derived thiol inhibitors of the metallo-β-lactamase IMP-1” (Eur J Med Chem, 2016).
Active and inactive are the calls of the source. The rule behind the calls is not given here.

What was measured:
Pseudomonas aeruginosa [1] = experiment: Competitive inhibition of Pseudomonas aeruginosa 101/1477 IMP-1 expressed in Escherichia coli BL21(DE3) using benzylpenicillin as substrate assessed as residual activity measured for 5 mins by UV multiplate spectrophotometry
Outline: (§1)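 IMP-1 lacking the first 21 signal-peptide residues, expressed and purified by a previously published protocol. Kinetic assays were run at pH 7 and read out as residual enzyme activity. The chromogenic cephalosporin CENTA was not used as substrate because thiol inhibitors react with it.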

Pseudomonas aeruginosa [2] = experiment: Uncompetitive inhibition of Pseudomonas aeruginosa 101/1477 IMP-1 expressed in Escherichia coli BL21(DE3) using benzylpenicillin as substrate assessed as residual activity measured for 5 mins by UV multiplate spectrophotometry; outline: as §1
Escherichia coli BL21 [3] = experiment: Inhibition of IMP-1 in Escherichia coli BL21 assessed as imipenem MIC at 50 mM (reference value: 2 ug/ml)
Enterobacter cloacae [4] = experiment: Inhibition of IMP-4 in Enterobacter cloacae ECL2 co-expressing TEM1 assessed as reduction in imipenem MIC at 50 mM
Enterobacter cloacae [5] = experiment: Inhibition of IMP-4 in Enterobacter cloacae ECL2 co-expressing TEM1 assessed as imipenem MIC at 50 mM (reference value: 0.5 ug/ml)
Enterobacter cloacae [6] = experiment: Inhibition of IMP-4 in Enterobacter cloacae ECL1 assessed as reduction of imipenem MIC at 50 mM relative to control
Enterobacter cloacae [7] = experiment: Inhibition of IMP-4 in Enterobacter cloacae ECL1 assessed as imipenem MIC at 50 mM (reference value: 1.5 ug/ml)
Escherichia coli BL21 [8] = experiment: Inhibition of IMP-1 in Escherichia coli BL21 assessed as reduction of imipenem MIC at 50 mM relative to control
[9] = Competitive inhibition of IMP-1 (unknown origin)

Kic (Pseudomonas aeruginosa [1])	Kiuc (Pseudomonas aeruginosa [2])	SMILES	other results
1.45 µM	0.0602 mM	O=C(CCS)N[C@@H](Cc1ccccc1)C(=O)O	
5.85 µM	> 1 mM	O=C(CCCS)N[C@@H](Cc1ccc(OCc2ccccc2)cc1)C(=O)O	
0.086 µM	> 1 mM	O=C(CS)N[C@@H](Cc1ccc(OCc2ccccc2)cc1)C(=O)O	MIC (Escherichia coli BL21 [3]): 0.38 µg/mL; inhibition (Enterobacter cloacae [4]): inactive; MIC (Enterobacter cloacae [5]): 0.5 µg/mL; fold change (FC) (Enterobacter cloacae [6]): 3.9; MIC (Enterobacter cloacae [7]): 0.38 µg/mL; fold change (FC) (Escherichia coli BL21 [8]): 5.2
		O=C(CCS)N[C@H](Cc1ccccc1)C(=O)O	Ki [9]: 88 nM
4.55 µM	> 1 mM	O=C(CS)N[C@@H](Cc1ccc(O)cc1)C(=O)O	
0.32 µM	0.00264 mM	CC(=O)SCC(=O)O	
0.25 µM	> 1 mM	O=C(CS)N[C@@H](Cc1ccccc1)C(=O)O	
2.82 µM	> 1 mM	O=C(CCCS)N[C@@H](Cc1ccccc1)C(=O)O	
5.63 µM	> 1 mM	O=C(CCCS)N[C@@H](Cc1ccc(O)cc1)C(=O)O	
0.47 µM	> 1 mM	O=C(CS)N[C@@H](Cc1c[nH]c2ccccc12)C(=O)O	
5.18 µM	> 1 mM	O=C(CCS)N[C@@H](Cc1ccc(O)cc1)C(=O)O	
9.39 µM	> 1 mM	O=C(CCS)N[C@@H](Cc1ccc(OCc2ccccc2)cc1)C(=O)O	
8.62 µM	> 1 mM	O=C(CCCS)N[C@@H](Cc1c[nH]c2ccccc12)C(=O)O	
5.02 µM	> 1 mM	O=C(CCS)N[C@@H](Cc1c[nH]c2ccccc12)C(=O)O	
